Screening results as filed in PubChem.
Sampled rows, rich in hits. Any-hit rate of the full collection: about 3.5%.
MrgX1 ag: human MrgX1 receptor agonism, primary screen; MrgX1-HEK293 cells, Fluo-4 calcium fluorescence, agonist mode; hits give high values; B-score at 10 µM; 0.44% of 310,000 active; AID 588627;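 active = calcium response B-score plate-corrected fluorescence ratio at least 3 library SD, with starting fluorescence B-score inside 5 SD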
Target sequence (Q96LB2 whole entry, looked up): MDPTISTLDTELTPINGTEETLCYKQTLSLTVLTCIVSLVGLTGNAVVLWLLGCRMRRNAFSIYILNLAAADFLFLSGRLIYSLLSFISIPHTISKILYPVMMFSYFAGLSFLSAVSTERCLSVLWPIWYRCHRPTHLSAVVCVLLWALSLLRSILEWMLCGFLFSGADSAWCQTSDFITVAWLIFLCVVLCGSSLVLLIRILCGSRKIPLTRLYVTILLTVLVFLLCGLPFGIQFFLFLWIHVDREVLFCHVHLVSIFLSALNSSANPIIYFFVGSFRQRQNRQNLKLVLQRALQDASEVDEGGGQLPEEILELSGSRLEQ
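Material: MrgX1-expressing HEK293 cells / Dosing: compound as first of three additions / Incubation: overnight seeding, then 1 h dark dye loading / Signal: Fluo-4 NW calcium fluorescence / Evaluation: B-scored fluorescence response ratio / Benchmarks: positive and negative control wells on each plate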
RGS4 inh: human RGS4 inhibition | P49798 | HEK293 M3R/RGS4 inducible, Fluo-4 calcium flux; hits give high values; triggered by carbachol at its EC20 | B-score at 10 µM | 0.45% of 310,000 active;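 active = B-score, a plate-corrected calcium signal, over three deviations above library mean, with baseline fluorescence within five deviations of library mean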;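 also: RGS4 expression induced by doxycycline in cells with stable M3 receptor; B-score is computed from the integrated fluorescence ratio over baseline after carbachol; higher B-score means a larger calcium signal and so more RGS4 inhibition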
Target sequence (P49798 whole entry, looked up): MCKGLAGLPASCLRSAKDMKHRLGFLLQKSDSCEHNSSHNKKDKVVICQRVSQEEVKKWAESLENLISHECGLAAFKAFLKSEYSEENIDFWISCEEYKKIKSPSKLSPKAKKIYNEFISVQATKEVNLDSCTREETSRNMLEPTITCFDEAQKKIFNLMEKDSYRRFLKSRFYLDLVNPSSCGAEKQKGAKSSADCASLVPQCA
RGS4 pot: potentiators or activators of RGS4 | 0.92% of 310,000 active | HEK293 M3R/inducible RGS4, carbachol calcium flux Fluo4; hits give low values | AID 463111 | B-score at 10 µM;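 active = B-score of the integrated calcium signal more than 4 SD below the library mean, with starting fluorescence not abnormally high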;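 also: negative B-score means reduced calcium response which marks RGS4 activation or potentiation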
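System – HEK293 FlpIn-TREx cells, stable M3R, doxycycline-inducible RGS4 · Reagent – ECmax carbachol challenge · Times – compound preincubation 20 min at room temperature before agonist · Technique – Fluo4 fluorescence kinetic imaging of calcium · Measure – B score of integrated Fluo4 ratio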
MrgX1 antag: blocks BAM8-22 activation of human MrgX1 receptor | Q96LB2 | MRGX1-HEK293 calcium flux, Fluo-4, BAM8-22 antagonism; hits give low values | B-score at 10 µM | 1.3% of 310,000 active;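 active = calcium-response B-score plate-corrected more than 3 library SD below zero, starting fluorescence within 5 deviations, no agonist response on first addition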;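 also: peak minus trough fluorescence over baseline after final BAM8-22 challenge near maximal dose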
MrgX1 allo act: human MrgX1 positive allosteric modulation, primary screen. AID 588675. 0.63% of 310,000 active. Q96LB2. B-score at 10 µM. MrgX1-HEK293, Fluo-4 calcium flux, FDSS; hits give high values;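 active = plate-corrected calcium response at least 3 library SD above typical, normal starting fluorescence, not activating the receptor alone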;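 also: compound read alongside a low EC10 to EC30 dose of BAM8-22 agonist; peak minus trough fluorescence over baseline measured at the second addition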
RGS4 block valid: RGS4 inhibitor validation | HEK293 M3R/RGS4, carbachol calcium Fluo-4 fluorescence; carbachol added at its EC20; 0 = buffer wells, 100 = carbachol control | shares compounds with RGS4 inh | 65% of 1,700 active | calcium response, % at 10 µM;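 active = duplicate-averaged calcium response above the buffer-only control mean plus 5 SD of those controls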;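 also: integrated fluorescence ratio F max minus min over baseline F0; higher response in RGS4-induced cells means RGS4 inhibition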
M3R Ca ctr: non-induced cell nonspecific activity of RGS4 inhibitors; AID 493000; shares compounds with RGS4 inh; HEK293 M3R non-induced, carbachol calcium Fluo-4; submaximal (EC20) carbachol stimulus; buffer wells 0%, carbachol control wells 100%; 20% of 1,900 active; activity (percent), % at 10 µM; call rule not given here;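 also: RGS4 induction absent so cells express M3R without RGS4; higher means more calcium signal and flags a non-specific hit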
M3R basal Ca ctr: second RGS4 inhibitor counter-screen in uninduced cells lacking carbachol | shares compounds with RGS4 inh | HEK293 M3R/RGS4 non-induced, Fluo-4 calcium, no carbachol; normalised: buffer wells 0%, carbachol wells 100% | calcium response (agonist-mode artifact), % at 10 µM | 22% of 1,900 active;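 active = duplicate-averaged calcium rise in uninduced cells above buffer wells' mean plus 5 SD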
An asterisk follows results filed as active; i = inactive; / = no result shown.

SMILES	MrgX1 ag	RGS4 inh	RGS4 pot	MrgX1 antag	MrgX1 allo act	RGS4 block valid	M3R Ca ctr	M3R basal Ca ctr
CCC(=O)N1c2ccc(S(=O)(=O)N3CCN(c4ccccc4Cl)CC3)cc2CC1C (centres undefined)	i	i	i	i	i	/	/	/
O=C(Cn1cnc2c(nnn2Cc2ccccc2)c1=O)Nc1ccc2c(c1)OCCO2	i	i	i	i	i	/	/	/
COc1cccc2cc(-c3nnc(SCC(=O)Nc4ccc(NC(C)=O)cc4)n3C)oc12	i	i	i	i	i	/	/	/
Oc1ccc(C2Nc3cccc4cccc(c34)N2)c(O)c1	i	7.7*	i	i	i	9.5%*	i	i
Cc1cc(C)n(-c2cc(C(C)(C)C)nc3c(-c4ccccc4)cnn23)n1	i	i	i	i	i	/	32%*	i
CC(C)Cc1ccccc1S(N)(=O)=O	i	i	i	i	i	/	/	/
COc1ccc2c(c1)CCCN2S(=O)(=O)c1ccc(Cl)cc1	i	i	i	i	i	/	/	/
COc1ccc(-n2nc(C(=O)NCC(=O)NCc3cccc(F)c3)c3ccccc3c2=O)cc1Cl	i	i	i	i	i	/	/	/
O=C(/C=C/c1cccc([N+](=O)[O-])c1)N1CCN(c2ccccn2)CC1	i	i	i	i	i	/	/	/
COC(=O)c1cc(C(=O)NCCC(C)C)cc([N+](=O)[O-])c1	i	i	i	i	i	/	/	/
CCOC(=O)C1=NN(C(=O)c2ccco2)C2(CC2)C1	i	i	i	i	i	/	/	/
O=C(CSc1ncn[nH]1)N1N=C2/C(=C/c3ccccc3)CCCC2C1c1ccccc1 (centres undefined)	i	5.1*	i	i	i	10%*	i	i
CCn1c(CNC(=O)c2ccccc2Br)nnc1SCC(=O)NC1=NCCS1	i	i	i	i	i	/	/	/
C/C(=N\N=C(/N)SC1CC(=O)N(c2ccc(Cl)c(Cl)c2)C1=O)c1cccs1 (centres undefined)	i	6.4*	i	i	i	5.5%*	i	i
Cc1[nH]c(C)c(S(=O)(=O)N2CCCCC2)c1C(=O)N1CCCCC1	i	i	i	i	i	/	/	/
COc1ccc(Nc2nc(-c3ccc(OC)cc3)cs2)cc1	i	i	i	i	i	i	i	i
CC1(C)Cc2cccc(Oc3cc(NN4CCCCC4)c([N+](=O)[O-])cc3[N+](=O)[O-])c2O1	i	i	i	i	i	/	/	/
COc1ccccc1NC(=O)c1ccccc1C(=O)Nc1ccccc1OC	i	i	i	i	i	/	/	/
CSCCCNC(=S)Nc1cccc(S(=O)(=O)NC2=NCCC2)c1	i	i	i	i	i	/	/	/
O=C/C=C/c1coc2ccc3ccccc3c2c1=O	i	15*	i	i	i	13%*	36%*	i
CC(=O)Nc1ccc(NC(=O)C2CCN(C(=O)NC3CCCCC3)CC2)cc1	i	i	i	i	i	/	/	/
COc1ccccc1NC(=S)NCc1ccc2c(c1)cc(C)n2C	i	i	i	i	i	/	/	/
Cc1cccnc1NC(=O)CCc1c[nH]c2ccccc12	i	i	i	i	i	/	/	/
CCOCCCNC(=O)CN1C(=O)COc2ccc(S(=O)(=O)N3CCC(C)CC3)cc21	i	i	i	i	i	i	i	i
O=C(CNc1ccc2ccccc2c1)N/N=C/c1cc2ccccc2nc1Cl	i	i	i	i	i	/	i	i
SMILES	MrgX1 ag	RGS4 inh	RGS4 pot	MrgX1 antag	MrgX1 allo act	RGS4 block valid	M3R Ca ctr	M3R basal Ca ctr
Cc1ccc(C)c(S(=O)(=O)/N=C2\C=C(NS(=O)(=O)c3ccccc3)C(=O)c3ccccc32)c1	i	i	i	i	i	/	/	/
O=C(N/N=C/c1ccc(O)cc1)NC12CC3CC(CC(C3)C1)C2	i	5.2*	i	i	i	20%*	58%*	11%*
CCCNC(=S)N1CCN(c2nc(C)nc3sc4c(c23)CCCC4)CC1	i	i	i	i	i	/	/	/
COc1ccc(-c2csc(Nc3ccc(S(=O)(=O)Nc4cc(C)on4)cc3)n2)cc1	i	15*	i	i	i	30%*	36%*	i
O=C(/C=C/c1ccc([N+](=O)[O-])cc1)c1cccs1	i	12*	i	i	i	8.0%*	38%*	i
Cc1ccc(/C=N/N2CCOCC2)s1	i	i	i	i	i	/	/	/
CC(=O)N1CC(=O)N=C1SCC(=O)Nc1nc(C)c(-c2ccccc2)s1	i	i	i	i	i	i	i	i
C=CCOc1ccc(C(=O)/C=C2/C(=O)Nc3ccccc32)cc1	i	4.7*	i	i	i	14%*	37%*	i
Cc1ccc(-n2nc3c(=O)n(CC(=O)NCCCc4ccccc4)nc(C)c3c2C)cc1	i	i	i	i	i	/	/	/
O=C(Oc1ccc(/C=N/NC(=O)c2ccccn2)cc1)c1cccc(F)c1	i	i	i	i	i	/	/	/
CCOc1cc(/C=C2\COc3ccccc3C2=O)cc(Br)c1OCC(=O)N(C)C	i	8.3*	i	i	i	27%*	i	i
Cc1ccc(C(=O)N2CCN(c3nc4ccccc4n3C)CC2)cc1	i	i	i	i	i	/	/	/
O=C(N/N=C/c1cc(Cl)cc([N+](=O)[O-])c1O)NC12CC3CC(CC(C3)C1)C2	i	9.1*	i	i	i	12%*	i	i
CCOc1cccc(CN2CCCC(C(=O)Nc3cccc(-n4cccn4)c3)C2)c1 (centres undefined)	i	i	i	i	i	/	/	/
Nc1cccc(C(=O)OCC(=O)Nc2cccc3c2C(=O)c2ccccc2C3=O)c1	i	4.9*	i	i	i	5.0%*	i	14%*
Cc1ccc(-c2nnc(SCC(=O)NC3CCS(=O)(=O)C3)nc2-c2ccc(C)cc2)cc1 (centres undefined)	i	i	i	i	i	/	/	/
O=C1Nc2ccccc2/C1=N\N=C\C1=C(N2CCOCC2)C(=C\c2ccccc2)/CC1	i	i	i	i	i	/	i	i
CC(=O)N1CCC(=NNc2ccnc3cc(Cl)ccc23)CC1	i	6.9*	i	i	i	28%*	i	i
O=C(/C=C/c1cccc([N+](=O)[O-])c1)c1cccs1	35*	4.8*	i	i	i	i	i	i
